Experimental data from PubChem BioAssay AID2626 (Vanderbilt High Throughput Screening Facility, 2010).
The source made the active and inactive calls.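 Rule for the calls: active = response above about half the acetylcholine maximum when tested at 10 µM with a low acetylcholine dose; inactive = response below half the acetylcholine maximum.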

molecular target: Muscarinic acetylcholine receptor M1 (Rattus norvegicus) (UniProt P08482); test: rat M1 positive allosteric modulators, single dose, ACh EC20, CHO cells (AID 2626); conditions: CHO rM1 cells, calcium response with ACh EC20; at 10 µM; active compounds read high
Sequence (P08482 whole entry, looked up): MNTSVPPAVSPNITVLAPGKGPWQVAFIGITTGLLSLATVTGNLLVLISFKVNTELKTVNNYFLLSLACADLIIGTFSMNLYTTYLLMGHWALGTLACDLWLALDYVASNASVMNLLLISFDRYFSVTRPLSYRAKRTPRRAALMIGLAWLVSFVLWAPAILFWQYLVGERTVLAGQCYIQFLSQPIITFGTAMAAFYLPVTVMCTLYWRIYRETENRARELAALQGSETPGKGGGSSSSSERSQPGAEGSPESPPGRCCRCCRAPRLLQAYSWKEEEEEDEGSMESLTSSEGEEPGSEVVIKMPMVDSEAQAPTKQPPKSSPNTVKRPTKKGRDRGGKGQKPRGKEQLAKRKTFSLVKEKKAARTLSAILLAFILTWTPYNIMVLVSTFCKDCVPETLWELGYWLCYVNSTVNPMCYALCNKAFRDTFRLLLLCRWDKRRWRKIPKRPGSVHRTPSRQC
Outline: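 System: CHO cells expressing rat M1 muscarinic acetylcholine receptor. Also added: acetylcholine at submaximal, roughly EC20 concentration. Compound dosing: one dose, 10 µM. Read-out basis: enhancement of acetylcholine response.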

% of ACh max response (PAM)	Compound
54.8%	COc1ccc(Cn2cc(S(=O)(=O)CC(=O)Nc3cc(C)on3)c3ccccc32)cc1
41.2% (inactive)	Cc1cc(NC(=O)CS(=O)(=O)c2cn(Cc3ccc(F)nc3)c3ccccc23)no1
30.8% (inactive)	Cc1cc(NC(=O)CS(=O)(=O)c2cn(Cc3ccc(Cl)cc3)c3ccccc23)no1
35.8% (inactive)	Cc1cc(NC(=O)CS(=O)(=O)c2cn(Cc3ccc4c(c3)OCO4)c3ccccc23)no1
52.9%	Cc1cc(NC(=O)CS(=O)(=O)c2cn(Cc3ccccc3F)c3ccccc23)no1
30.6% (inactive)	COc1ccccc1Cn1cc(S(=O)(=O)CC(=O)Nc2cc(C)on2)c2ccccc21
51.6%	Cc1cc(NC(=O)CS(=O)(=O)c2cn(Cc3ccc(F)cc3F)c3ccccc23)no1
27.7% (inactive)	Cc1cc(NC(=O)CS(=O)(=O)c2cn(Cc3ccc(Br)cc3F)c3ccccc23)no1
28.7% (inactive)	Cc1cc(NC(=O)CS(=O)(=O)c2cn(Cc3ccc(OC(F)(F)F)cc3)c3ccccc23)no1
52.7%	Cc1cc(NC(=O)CS(=O)(=O)c2cn(Cc3cccc(C#N)c3)c3ccccc23)no1
24% (inactive)	Cc1cc(NC(=O)CS(=O)(=O)c2cn(Cc3ccc(F)c(Br)c3)c3ccccc23)no1
30.4% (inactive)	Cc1cc(NC(=O)CS(=O)(=O)c2cn(Cc3ccc(C(F)(F)F)cc3)c3ccccc23)no1

The next lines start with the molecule.

Compound	% of ACh max response (PAM)
Cc1cc(NC(=O)C(Cc2ccc(F)cc2F)S(=O)(=O)c2cn(Cc3ccc(F)cc3F)c3ccccc23)no1 (stereo not drawn)	38.5% (inactive)
O=C(CS(=O)(=O)c1cn(Cc2cc(Br)ccc2F)c2ccccc12)Nc1ccccc1	13.9% (inactive)
Cc1cc(NC(=O)C(Cc2ccccc2F)S(=O)(=O)c2cn(Cc3ccccc3F)c3ccccc23)no1 (stereo not drawn)	44.5% (inactive)
Cc1cc(NC(=O)CS(=O)c2cn(Cc3cccc(Cl)c3)c3ccccc23)no1 (stereo not drawn)	72.4%
Cc1cc(NC(=O)CSc2cn(Cc3cccc(Br)c3)c3ccccc23)no1	26.9% (inactive)
Cc1cc(NC(=O)CS(=O)(=O)c2cn(Cc3cccc(-c4ccc(N5CCCC5)nc4)c3)c3ccccc23)no1	33.3% (inactive)
CS(=O)(=O)c1cn(Cc2ccccc2Cl)c2ccccc12	26.3% (inactive)
Cc1cc(NC(=O)C(C)S(=O)(=O)c2cn(Cc3cc(Br)cc(Br)c3)c3ccccc23)no1 (stereo not drawn)	17.7% (inactive)
Cc1cc(NC(=O)CSc2cn(Cc3ccccc3Cl)c3ccccc23)no1	26.7% (inactive)
Cc1cc(NC(=O)C(Cc2cccc(Cl)c2)S(=O)(=O)c2cn(Cc3cccc(Cl)c3)c3ccccc23)no1 (stereo not drawn)	42.1% (inactive)
Cc1cc(NC(=O)CS(=O)(=O)c2cn(Cc3cccc(-c4cnn(CC(C)C)c4)c3)c3ccccc23)no1	24.4% (inactive)
Cc1cc(NC(=O)CS(=O)(=O)c2cn(Cc3cccc(-c4ccc(N5CCOCC5)nc4)c3)c3ccccc23)no1	18.5% (inactive)
COC(=O)CS(=O)(=O)c1cn(Cc2cc(Br)ccc2F)c2ccccc12	7.5% (inactive)
Cc1cc(NC(=O)CS(=O)(=O)c2c[nH]c3ccccc23)no1	29% (inactive)
Cc1cc(NC(=O)CS(=O)(=O)c2cn(Cc3cccc(-c4ccc(N5CCNCC5)nc4)c3)c3ccccc23)no1	43.6% (inactive)
Cc1cc(NC(=O)C(Cc2ccc(OC(F)(F)F)cc2)S(=O)(=O)c2cn(Cc3ccc(OC(F)(F)F)cc3)c3ccccc23)no1 (stereo not drawn)	28.7% (inactive)
Cc1cc(NC(=O)CS(=O)(=O)c2cn(Cc3cc(Br)cc(Br)c3)c3ccccc23)no1	12.7% (inactive)
O=C(O)CS(=O)(=O)c1cn(Cc2cc(Br)ccc2F)c2ccccc12	18.1% (inactive)
Cc1cc(NC(=O)C(C)S(=O)(=O)c2cn(Cc3cc(Br)ccc3F)c3ccccc23)no1 (stereo not drawn)	19.7% (inactive)
Cc1cc(NC(=O)CSc2c[nH]c3ccccc23)no1	28.8% (inactive)
Cc1cc(NC(=O)CS(=O)(=O)c2cn(Cc3cccc(-c4ccc(Cl)nc4)c3)c3ccccc23)no1	26.4% (inactive)
